# Source: ChEMBL document CHEMBL1275246 (Bioorg Med Chem, 2010)
# Legend:
# [1] = target: 5-hydroxytryptamine receptor 1B (Homo sapiens) (UniProt P28222); test: Displacement of [3H][…] from human cloned 5HT1B receptor
# [2] = target: D(4) dopamine receptor (Homo sapiens) (UniProt P21917); test: Displacement of [3H]N-methylspiperone from human cloned dopamine D4 receptor
# [3] = target: 5-hydroxytryptamine receptor 3A (Homo sapiens) (UniProt P46098); test: Displacement of [3H]LY278584 from human cloned 5HT3 receptor
# [4] = Biodistribution in iv dosed baboon heart by dynamic PET imaging analysis; assay type: ADME, organism-based; conditions: papio anubis, in vivo
# How it was run: (§1)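 Female Papio anubis baboons; ketamine 10 mg/kg i.m. induction, then O2/N2O/isoflurane (1–4%). Radiotracer given through a radial arm vein catheter. Dynamic 3D PET over 90 min (55 frames), brain or torso in field of view. Regions of interest drawn on summed images give time-activity curves as decay-corrected %injected dose/cc.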
# [5] = target: Kappa-type opioid receptor (Rattus norvegicus) (UniProt P34975); test: Displacement of [3H]U69593 from rat cloned kappa opioid receptor
# [6] = target: 5-hydroxytryptamine receptor 1A (Homo sapiens) (UniProt P08908); test: Displacement of [3H]8-OH-DPAT from human cloned 5HT1A receptor
# Sequence of 5-hydroxytryptamine receptor 1A (Homo sapiens) (P08908 whole entry): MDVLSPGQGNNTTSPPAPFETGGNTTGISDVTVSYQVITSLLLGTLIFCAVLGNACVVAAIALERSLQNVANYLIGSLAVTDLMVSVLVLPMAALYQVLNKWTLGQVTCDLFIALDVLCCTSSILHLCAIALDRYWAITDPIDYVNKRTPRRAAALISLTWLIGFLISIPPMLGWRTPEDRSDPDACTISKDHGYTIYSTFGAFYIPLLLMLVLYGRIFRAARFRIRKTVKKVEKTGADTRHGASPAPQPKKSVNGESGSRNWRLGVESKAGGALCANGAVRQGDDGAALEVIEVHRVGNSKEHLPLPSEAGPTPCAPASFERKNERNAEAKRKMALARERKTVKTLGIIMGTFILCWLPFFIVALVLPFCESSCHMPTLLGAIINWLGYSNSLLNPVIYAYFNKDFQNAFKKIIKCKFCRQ
# [7] = target: D(3) dopamine receptor (Rattus norvegicus) (UniProt P19020); test: Displacement of [3H]N-methylspiperone from rat cloned dopamine D3 receptor
# [8] = target: Delta-type opioid receptor (Homo sapiens) (UniProt P41143); test: Displacement of [3H]DADLE from human cloned delta opioid receptor
# [9] = target: Histamine H2 receptor (Homo sapiens) (UniProt P25021); test: Displacement of [3H]Tiotidine from human cloned histamine H2 receptor
# [10] = target: Muscarinic acetylcholine receptor M4 (Homo sapiens) (UniProt P08173); test: Displacement of [3H]QNB from human cloned muscarinic M4 receptor
# [11] = target: 5-hydroxytryptamine receptor 2C (Rattus norvegicus) (UniProt P08909); test: Displacement of [3H]Mesulergine from rat cloned 5HT2C receptor
# Sequence of 5-hydroxytryptamine receptor 2C (Rattus norvegicus) (P08909 whole entry): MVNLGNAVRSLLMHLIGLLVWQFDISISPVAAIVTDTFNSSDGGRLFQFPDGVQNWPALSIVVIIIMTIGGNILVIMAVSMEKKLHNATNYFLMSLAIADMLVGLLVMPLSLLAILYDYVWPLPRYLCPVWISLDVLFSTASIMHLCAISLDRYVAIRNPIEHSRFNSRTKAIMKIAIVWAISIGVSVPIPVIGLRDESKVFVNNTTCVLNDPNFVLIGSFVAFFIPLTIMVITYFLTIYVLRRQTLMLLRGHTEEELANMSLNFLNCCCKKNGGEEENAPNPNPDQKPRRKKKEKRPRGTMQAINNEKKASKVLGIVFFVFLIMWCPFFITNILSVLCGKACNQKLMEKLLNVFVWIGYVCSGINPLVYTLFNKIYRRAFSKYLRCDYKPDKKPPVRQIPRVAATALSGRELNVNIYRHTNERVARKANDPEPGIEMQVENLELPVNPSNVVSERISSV
# [12] = target: 5-hydroxytryptamine receptor 4 (Homo sapiens) (UniProt Q13639); test: Binding affinity to human cloned 5HT4 receptor
# Sequence of 5-hydroxytryptamine receptor 4 (Homo sapiens) (Q13639 whole entry): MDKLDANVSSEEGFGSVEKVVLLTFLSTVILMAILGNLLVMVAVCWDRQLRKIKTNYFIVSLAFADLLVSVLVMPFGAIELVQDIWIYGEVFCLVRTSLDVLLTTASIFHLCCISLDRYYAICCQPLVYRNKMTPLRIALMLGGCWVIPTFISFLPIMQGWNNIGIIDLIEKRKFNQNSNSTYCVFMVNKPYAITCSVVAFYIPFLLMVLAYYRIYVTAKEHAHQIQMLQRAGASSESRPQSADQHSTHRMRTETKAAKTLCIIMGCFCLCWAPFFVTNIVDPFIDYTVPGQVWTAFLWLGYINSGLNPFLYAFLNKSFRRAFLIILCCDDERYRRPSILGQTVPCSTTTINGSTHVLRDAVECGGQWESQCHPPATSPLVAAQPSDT
# [13] = target: Alpha-1B adrenergic receptor (Homo sapiens) (UniProt P35368); test: Displacement of [3H]prazosin from human cloned adrenergic Alpha-1B receptor
# [14] = target: Prostaglandin E2 receptor EP3 subtype (Homo sapiens) (UniProt P43115); test: Displacement of [3H]PGE2 from human cloned EP3 receptor
# [15] = target: Alpha-2A adrenergic receptor (Homo sapiens) (UniProt P08913); test: Displacement of [3H]clonidine from human cloned adrenergic alpha-2a receptor
# [16] = Biodistribution in iv dosed baboon heart by dynamic PET imaging analysis in presence of metergoline; assay type: ADME, organism-based; conditions: papio anubis, in vivo
# How it was run: (§2)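 Baboons anesthetized (ketamine i.m., then isoflurane/N2O/O2). […] Dynamic 3D PET for 90 min, brain or torso in view. Region time-activity curves as decay-corrected %ID/cc.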
# [17] = target: Prostaglandin E2 receptor EP4 subtype (Homo sapiens) (UniProt P35408); test: Displacement of [3H]PGE2 from human cloned EP4 receptor
# [18] = target: 5-hydroxytryptamine receptor 1D (Homo sapiens) (UniProt P28221); test: Displacement of [3H][…] from human cloned 5HT1D receptor
# [19] = target: D(1A) dopamine receptor (Homo sapiens) (UniProt P21728); test: Displacement of [3H][…] from human cloned dopamine D1 receptor
# Sequence of D(1A) dopamine receptor (Homo sapiens) (P21728 whole entry): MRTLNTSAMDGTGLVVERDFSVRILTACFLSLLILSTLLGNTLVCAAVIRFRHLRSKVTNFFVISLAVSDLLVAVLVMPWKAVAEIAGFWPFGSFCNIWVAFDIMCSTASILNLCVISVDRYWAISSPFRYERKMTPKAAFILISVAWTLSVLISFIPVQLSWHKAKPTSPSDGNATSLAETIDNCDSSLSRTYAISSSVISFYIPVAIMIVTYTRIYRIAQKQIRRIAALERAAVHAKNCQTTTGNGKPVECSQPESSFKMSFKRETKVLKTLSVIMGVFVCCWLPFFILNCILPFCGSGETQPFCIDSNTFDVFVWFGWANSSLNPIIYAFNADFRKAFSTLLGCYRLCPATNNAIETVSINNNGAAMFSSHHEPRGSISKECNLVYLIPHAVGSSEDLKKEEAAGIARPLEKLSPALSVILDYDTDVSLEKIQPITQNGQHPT
# [20] = target: Sodium-dependent noradrenaline transporter (Homo sapiens) (UniProt P23975); test: Displacement of [3H]nisoxetine from human cloned NET
# [21] = target: 5-hydroxytryptamine receptor 2B (Homo sapiens) (UniProt P41595); test: Displacement of [3H]LSD from human cloned 5HT2B receptor
# Sequence of 5-hydroxytryptamine receptor 2B (Homo sapiens) (P41595 whole entry): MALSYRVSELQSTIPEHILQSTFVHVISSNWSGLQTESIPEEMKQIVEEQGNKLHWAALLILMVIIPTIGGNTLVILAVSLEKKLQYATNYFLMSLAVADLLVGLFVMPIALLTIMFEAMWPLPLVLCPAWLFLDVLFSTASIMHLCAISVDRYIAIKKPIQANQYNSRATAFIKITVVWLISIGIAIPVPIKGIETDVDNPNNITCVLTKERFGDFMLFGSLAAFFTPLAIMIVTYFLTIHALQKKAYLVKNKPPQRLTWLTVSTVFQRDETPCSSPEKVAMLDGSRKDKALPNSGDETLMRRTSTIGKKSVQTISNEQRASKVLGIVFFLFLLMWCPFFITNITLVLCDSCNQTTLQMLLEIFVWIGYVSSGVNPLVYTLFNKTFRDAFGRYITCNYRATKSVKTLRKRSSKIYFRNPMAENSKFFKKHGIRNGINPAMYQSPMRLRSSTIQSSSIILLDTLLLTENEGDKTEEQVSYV
# [22] = target: Muscarinic acetylcholine receptor M2 (Homo sapiens) (UniProt P08172); test: Displacement of [3H]QNB from human cloned muscarinic M2 receptor
# [23] = target: D(2) dopamine receptor (Homo sapiens) (UniProt P14416); test: Displacement of [3H]N-methylspiperone from human cloned dopamine D2 receptor
# Sequence of D(2) dopamine receptor (Homo sapiens) (P14416 whole entry): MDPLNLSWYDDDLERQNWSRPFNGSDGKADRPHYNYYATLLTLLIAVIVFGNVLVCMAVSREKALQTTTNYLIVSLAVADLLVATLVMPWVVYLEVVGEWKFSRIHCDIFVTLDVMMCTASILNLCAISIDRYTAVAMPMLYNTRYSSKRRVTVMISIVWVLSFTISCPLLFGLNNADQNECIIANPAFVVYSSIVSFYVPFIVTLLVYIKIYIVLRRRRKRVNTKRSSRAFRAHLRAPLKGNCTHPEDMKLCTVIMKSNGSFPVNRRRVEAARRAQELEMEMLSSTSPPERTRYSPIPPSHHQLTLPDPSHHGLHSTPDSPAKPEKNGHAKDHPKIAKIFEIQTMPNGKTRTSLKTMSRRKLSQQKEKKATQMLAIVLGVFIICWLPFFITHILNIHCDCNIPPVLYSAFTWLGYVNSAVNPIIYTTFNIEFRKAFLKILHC
# [24] = target: 5-hydroxytryptamine receptor 1E (Homo sapiens) (UniProt P28566); test: Displacement of [3H]5-HT from human cloned 5HT1E receptor
# Sequence of 5-hydroxytryptamine receptor 1E (Homo sapiens) (P28566 whole entry): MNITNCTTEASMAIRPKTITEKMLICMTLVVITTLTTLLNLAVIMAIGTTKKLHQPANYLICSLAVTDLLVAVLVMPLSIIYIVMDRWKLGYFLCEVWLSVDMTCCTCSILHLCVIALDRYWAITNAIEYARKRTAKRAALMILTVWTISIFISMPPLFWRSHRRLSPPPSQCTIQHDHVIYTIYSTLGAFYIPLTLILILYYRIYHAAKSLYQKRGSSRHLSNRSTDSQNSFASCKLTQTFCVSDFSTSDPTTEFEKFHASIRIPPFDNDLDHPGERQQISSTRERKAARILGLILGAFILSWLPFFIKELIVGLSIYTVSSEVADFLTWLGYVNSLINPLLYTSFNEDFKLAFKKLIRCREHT
# [25] = target: 5-hydroxytryptamine receptor 5A (Homo sapiens) (UniProt P47898); test: Displacement of [3H]LSD from human cloned 5HT5A receptor
# Sequence of 5-hydroxytryptamine receptor 5A (Homo sapiens) (P47898 whole entry): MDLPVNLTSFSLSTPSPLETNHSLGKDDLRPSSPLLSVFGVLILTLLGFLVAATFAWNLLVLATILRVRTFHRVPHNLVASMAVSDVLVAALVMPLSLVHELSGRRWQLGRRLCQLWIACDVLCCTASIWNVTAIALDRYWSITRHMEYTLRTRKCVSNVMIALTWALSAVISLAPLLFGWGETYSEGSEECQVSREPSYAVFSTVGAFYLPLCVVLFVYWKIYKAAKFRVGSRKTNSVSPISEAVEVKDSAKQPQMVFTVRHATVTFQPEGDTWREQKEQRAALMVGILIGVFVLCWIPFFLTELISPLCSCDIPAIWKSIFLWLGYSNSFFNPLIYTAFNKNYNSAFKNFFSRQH
# [26] = target: Alpha-1A adrenergic receptor (Homo sapiens) (UniProt P35348); test: Displacement of [3H]prazosin from human cloned adrenergic alpha1A receptor
# Sequence of Alpha-1A adrenergic receptor (Homo sapiens) (P35348 whole entry): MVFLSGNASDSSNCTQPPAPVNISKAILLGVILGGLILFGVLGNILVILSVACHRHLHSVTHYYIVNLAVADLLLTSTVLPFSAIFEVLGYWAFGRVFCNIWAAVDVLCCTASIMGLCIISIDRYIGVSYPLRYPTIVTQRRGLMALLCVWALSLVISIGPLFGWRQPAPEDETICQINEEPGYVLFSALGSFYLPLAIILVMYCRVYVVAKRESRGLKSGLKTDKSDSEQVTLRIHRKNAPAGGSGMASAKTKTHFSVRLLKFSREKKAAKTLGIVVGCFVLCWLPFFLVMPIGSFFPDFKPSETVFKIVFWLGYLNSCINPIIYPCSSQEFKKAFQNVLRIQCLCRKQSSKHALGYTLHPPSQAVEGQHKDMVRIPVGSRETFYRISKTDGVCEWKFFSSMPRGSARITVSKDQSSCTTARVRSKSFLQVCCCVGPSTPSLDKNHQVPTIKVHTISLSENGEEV
# [27] = target: Histamine H4 receptor (Homo sapiens) (UniProt Q9H3N8); test: Displacement of [3H]histamine from human cloned histamine H4 receptor
# Sequence of Histamine H4 receptor (Homo sapiens) (Q9H3N8 whole entry): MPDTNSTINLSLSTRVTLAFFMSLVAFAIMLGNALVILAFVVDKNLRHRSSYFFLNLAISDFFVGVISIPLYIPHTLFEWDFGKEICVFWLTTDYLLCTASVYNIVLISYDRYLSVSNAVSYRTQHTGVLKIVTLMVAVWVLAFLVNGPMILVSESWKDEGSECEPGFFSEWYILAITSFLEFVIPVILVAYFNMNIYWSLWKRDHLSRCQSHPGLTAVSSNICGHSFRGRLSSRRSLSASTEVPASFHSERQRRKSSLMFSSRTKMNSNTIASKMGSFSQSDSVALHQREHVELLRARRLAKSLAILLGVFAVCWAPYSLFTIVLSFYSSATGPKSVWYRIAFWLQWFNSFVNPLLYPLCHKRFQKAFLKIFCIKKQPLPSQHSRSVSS
# [28] = target: Alpha-2C adrenergic receptor (Homo sapiens) (UniProt P18825); test: Displacement of [3H]clonidine from human cloned adrenergic alpha2c receptor
# Sequence of Alpha-2C adrenergic receptor (Homo sapiens) (P18825 whole entry): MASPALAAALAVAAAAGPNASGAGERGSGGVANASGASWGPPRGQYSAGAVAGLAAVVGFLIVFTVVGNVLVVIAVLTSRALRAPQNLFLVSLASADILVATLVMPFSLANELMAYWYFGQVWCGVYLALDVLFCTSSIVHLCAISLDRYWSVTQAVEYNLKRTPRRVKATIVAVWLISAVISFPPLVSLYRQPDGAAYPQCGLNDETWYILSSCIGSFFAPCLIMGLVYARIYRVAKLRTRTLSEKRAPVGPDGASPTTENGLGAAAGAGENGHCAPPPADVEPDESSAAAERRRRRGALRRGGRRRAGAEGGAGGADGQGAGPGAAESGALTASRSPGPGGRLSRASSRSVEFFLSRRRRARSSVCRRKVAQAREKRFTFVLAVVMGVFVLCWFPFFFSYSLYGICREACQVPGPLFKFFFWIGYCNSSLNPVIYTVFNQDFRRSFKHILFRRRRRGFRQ
# [29] = Biodistribution in iv dosed baboon gall bladder by dynamic PET imaging analysis; assay type: ADME, organism-based; conditions: papio anubis, in vivo; how it was run: as §1
# [30] = Drug uptake in iv dosed baboon occipital cortex in presence of citalopram; assay type: ADME, organism-based; conditions: papio anubis, in vivo
# How it was run: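 Citalopram-HBr 5.0 mg/kg (as free base) in 10 mL saline, filter-sterilized, i.v. bolus 20 min before radiotracer in anesthetized baboons. 90-min dynamic 3D brain PET. Region time-activity curves as decay-corrected %ID/cc.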
# [31] = Plasma protein binding in baboon after 10 mins; assay type: ADME, cell-free; conditions: papio anubis, read-out: PPB
# How it was run: (§3)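 Radiotracer in saline added to pooled baboon plasma (from ≥4 animals). Mixed by inversion, incubated 10 min at room temperature. Total activity sampled. Plasma then centrifuged 10 min through a Centrifree ultrafiltration unit and filtrate counted. %unbound = filtrate activity ×100/total activity.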
# [32] = Lipophilicity, log D of compound in phosphate buffer solution at pH 7.4; assay type: physicochemical
# How it was run: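 Formulated radiotracer partitioned between octanol and phosphate buffer pH 7.4: vortexed 2 min, centrifuged 2 min. Octanol layer serially re-extracted with fresh buffer to give six sample sets, each phase well-counted. logD = log(decay-corrected octanol activity ×10/decay-corrected buffer activity) for each set.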
# [33] = Drug uptake in iv dosed baboon occipital cortex in presence of metergoline; assay type: ADME, organism-based; conditions: papio anubis, in vivo; how it was run: as §2
# [34] = Drug uptake in iv dosed baboon occipital cortex in presence of altanserin; assay type: ADME, organism-based; conditions: papio anubis, in vivo
# How it was run: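 Baboon pretreated with altanserin 0.5 mg/kg, dissolved in 2% HCl in EtOH, diluted with saline to 30 mL, filter-sterilized (final pH ~5.5). Given 15 min before i.v. radiotracer. Anesthetized animal (ketamine, then isoflurane). 90-min dynamic 3D brain PET; region curves as decay-corrected %ID/cc.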
# Brain = test: Biodistribution in iv dosed baboon brain after 2 to 10 mins by PET imaging analysis; assay type: ADME, organism-based; conditions: papio anubis, in vivo; how it was run: as §1
# [35] = Fraction unbound in baboon plasma after 10 mins; assay type: ADME, cell-free; conditions: papio anubis; how it was run: as §3
# [36] = Drug uptake in iv dosed baboon frontal cortex in presence of metergoline; assay type: ADME, organism-based; conditions: papio anubis, in vivo; how it was run: as §2
smiles,measurement,setting,value
CN1C[C@H](CNC(=O)OCc2ccccc2)C[C@@H]2c3cccc4c3c(cn4C)C[C@H]21 [METERGOLINE],Activity,[1],28 nM
same,Activity,[2],4.9 nM
same,Activity,[3],> 10 µM
same,Drug uptake,[4],Active
same,Activity,[5],63.2 nM
same,Activity,[6],10 nM
same,Activity,[7],14 nM
same,Activity,[8],18.9 nM
same,Activity,[9],104 nM
same,Activity,[10],36.9 nM
same,Activity,[11],9.5 nM
same,Activity,[12],1270 nM
same,Activity,[13],123 nM
same,Activity,[14],21.7 nM
same,Activity,[15],31 nM
same,Drug uptake,[16],Active
same,Activity,[17],15.2 nM
same,Activity,[18],0.9 nM
same,Activity,[19],9 nM
same,Activity,[20],1130 nM
same,Activity,[21],2.6 nM
same,Activity,[22],17.7 nM
same,Activity,[23],74 nM
same,Activity,[24],1660 nM
same,Activity,[25],562 nM
same,Activity,[26],30 nM
same,Activity,[27],12.7 nM
same,Activity,[28],30 nM
CN1C[C@H](CN[11C](=O)OCc2ccccc2)C[C@@H]2c3cccc4c3c(cn4C)C[C@H]21 [[11C]-METERGOLINE],Drug uptake,[29],0.3 %ID
same,Drug uptake,[30],Active
same,fraction unbound at 10 min,[31],< 0.01
same,logD,[32],3.3
same,Drug uptake,[33],Not Active
same,Drug uptake,[34],Not Active
same,Drug uptake,Brain,0.01 %ID
same,Fu,[35],0.55%
same,Drug uptake,[36],Not Active
